Measurements taken from ChEMBL document CHEMBL1153265, “Quinolines as a novel structural class of potent and selective PDE4 inhibitors: optimisation for oral administration” (Bioorg Med Chem Lett, 2009).
Values after ≈ are worked out from the molar mass of the structure shown.

What was measured:
[1] = Oral bioavailability in Sprague-Dawley CD rat at 1 mg/kg; type: ADME, organism-based; settings: in vivo
Procedure, shortened: (§1)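 Male CD Sprague rats, each compound given intravenously and orally at 1 mg/kg. Pharmacokinetic parameters derived from both routes.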

[2] = Half life in Sprague-Dawley CD rat at 1 mg/kg, iv and 1 mg/kg, po; type: ADME, organism-based; settings: in vivo; procedure, shortened: as §1
[3] = Clearance in Sprague-Dawley CD rat at 1 mg/kg, iv and 1 mg/kg, po; type: ADME, organism-based; settings: in vivo; procedure, shortened: as §1
[4] = Solubility of the compound; type: physicochemical
[5] = target: 3',5'-cyclic-AMP phosphodiesterase 4B (Homo sapiens, UniProt Q07343); assay: Inhibition of human recombinant PDE4B by scintillation proximity assay
Blood = assay: Inhibition of LPS-induced TNFalpha production in human whole blood; type: functional, tissue-based
[6] = AUC in Sprague-Dawley CD rat at 1 mg/kg, po; type: ADME, organism-based; parameters: dose 1 mg/kg, route oral; settings: plasma; procedure, shortened: as §1
[7] = Selectivity for human recombinant PDE4B over PDE1
[8] = Selectivity for human recombinant PDE4B over PDE2
[9] = Selectivity for human recombinant PDE4B over PDE6
[10] = Selectivity for human recombinant PDE4B over PDE7
[11] = Selectivity for human recombinant PDE4B over bovine aorta PDE3; type: tissue-based
Procedure, shortened: (§2)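 Catalytic activity of human recombinant PDE4B, PDE3 purified from bovine aorta and human recombinant PDE5 was measured by scintillation proximity assay in 96-well format. Selectivity compares inhibition of PDE4B with inhibition of the other enzyme.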

Homo sapiens = organism: Homo sapiens; assay: Selectivity for human recombinant PDE4B over human recombinant PDE5; procedure, shortened: as §2

Chain of 3',5'-cyclic-AMP phosphodiesterase 4B (Q07343 whole entry): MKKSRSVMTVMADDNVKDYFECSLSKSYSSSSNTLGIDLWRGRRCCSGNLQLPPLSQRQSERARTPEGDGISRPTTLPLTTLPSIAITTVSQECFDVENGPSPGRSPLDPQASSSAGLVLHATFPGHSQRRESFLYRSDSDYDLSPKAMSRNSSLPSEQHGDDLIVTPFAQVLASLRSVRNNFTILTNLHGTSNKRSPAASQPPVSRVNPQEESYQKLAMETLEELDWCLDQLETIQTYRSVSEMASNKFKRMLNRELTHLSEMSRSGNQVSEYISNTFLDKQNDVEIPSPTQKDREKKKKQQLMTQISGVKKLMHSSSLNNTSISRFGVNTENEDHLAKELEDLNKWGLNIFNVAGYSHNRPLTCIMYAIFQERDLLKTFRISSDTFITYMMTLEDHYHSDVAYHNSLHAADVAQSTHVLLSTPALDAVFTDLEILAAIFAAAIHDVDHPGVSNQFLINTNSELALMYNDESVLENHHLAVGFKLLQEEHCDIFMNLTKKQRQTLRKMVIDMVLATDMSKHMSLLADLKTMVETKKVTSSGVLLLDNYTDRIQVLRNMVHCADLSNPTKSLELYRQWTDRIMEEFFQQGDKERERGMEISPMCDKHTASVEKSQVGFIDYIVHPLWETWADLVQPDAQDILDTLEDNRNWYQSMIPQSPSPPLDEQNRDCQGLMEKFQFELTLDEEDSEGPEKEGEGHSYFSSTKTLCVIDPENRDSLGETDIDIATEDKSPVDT

Q: What does the source list for `COc1cccc(Nc2c(C(N)=O)cnc3ccc(S(C)(=O)=O)cc23)c1`?
A: bioavailability [1]: 10%; half-life [2]: 1.1 h; clearance [3]: 10 mL/min/kg; solubility [4]: 5 µg/mL (≈ 13.5 µM)

Q: Which IC50 [5] does the source give for `COc1cc(Nc2c(C(N)=O)cnc3c(OC)cc(S(C)(=O)=O)cc23)ccc1F` here?
A: Its IC50 is 5.01 nM.

Q: What about the IC50 (Blood) of the same molecule?
A: The IC50 was 251 nM.

Q: And the AUC [6]?
A: The AUC was 81 ng·h/mL.

Q: Which IC50 [5] does the source give for `CS(=O)(=O)c1ccc2ncc(C(N)=O)c(N)c2c1` here?
A: The IC50 was > 31600 nM.

Q: With `CS(=O)(=O)c1ccc2ncc(C(N)=O)c(Oc3cccc(Cl)c3)c2c1` as the molecule, how does the IC50 [5] read?
A: The IC50 was 3160 nM.

Q: For `CN(c1cccc(Cl)c1)c1c(C(N)=O)cnc2ccc(S(C)(=O)=O)cc12`, which IC50 [5] is on record?
A: The IC50 was 1000 nM.

Q: For `CS(=O)(=O)c1ccc2ncc(C(N)=O)c(NC3CCOCC3)c2c1`, which IC50 [5] is on record?
A: The IC50 was > 31600 nM.

Q: For `CS(=O)(=O)c1ccc2ncc(C(N)=O)c(Nc3cccc(Cl)c3)c2c1`, which IC50 [5] is on record?
A: The IC50 was 15.8 nM.

Q: And the IC50 (Blood)?
A: Its IC50 is 251 nM.

Q: And the solubility [4]?
A: Its solubility is 2 µg/mL (≈ 5.32 µM).

Q: For `COc1cc(Nc2c(C(N)=O)cnc3c(F)cc(S(C)(=O)=O)cc23)ccc1F`, which IC50 (Blood) is on record?
A: Its IC50 is 15.8 nM.

Q: With `CS(=O)(=O)c1ccc2ncc(C(N)=O)c(Nc3cccnc3)c2c1` as the molecule, how does the IC50 [5] read?
A: The IC50 was 100 nM.

Q: What about the IC50 (Blood) of the same molecule?
A: The IC50 was 2000 nM.

Q: For `COc1cccc(Nc2cc(C(N)=O)nc3ccc(S(C)(=O)=O)cc23)c1`, which IC50 [5] is on record?
A: Its IC50 is 7940 nM.

Q: Which IC50 [5] does the source give for `COc1cccc(Nc2c(C(=O)O)cnc3ccc(S(=O)(=O)c4ccccc4)cc23)c1` here?
A: The IC50 was 12600 nM.

Q: With `COc1cccc(Nc2c(-c3nnc(C)o3)cnc3ccc(S(C)(=O)=O)cc23)c1` as the molecule, how does the IC50 [5] read?
A: The IC50 was 20000 nM.

Q: For `CS(=O)(=O)c1ccc2ncc(C(N)=O)c(Nc3cccc(C(=O)O)c3)c2c1`, which IC50 [5] is on record?
A: Its IC50 is 5010 nM.

Q: With `COc1cccc(Nc2c(C#N)cnc3ccc(S(C)(=O)=O)cc23)c1` as the molecule, how does the IC50 [5] read?
A: Its IC50 is 501 nM.

Q: For `COc1cc(Nc2c(C(N)=O)cnc3c(Cl)cc(S(C)(=O)=O)cc23)ccc1F`, which IC50 (Blood) is on record?
A: The IC50 was 7.94 nM.

Q: What about the AUC [6] of the same molecule?
A: Its AUC is 16 ng·h/mL.

Q: Which IC50 [5] does the source give for `CNC(=O)c1cnc2ccc(S(C)(=O)=O)cc2c1Nc1cccc(OC)c1` here?
A: The IC50 was 3160 nM.

Q: With `CS(=O)(=O)c1ccc2ncc(C(N)=O)c(Sc3cccc(Cl)c3)c2c1` as the molecule, how does the IC50 [5] read?
A: The IC50 was 20000 nM.

Q: With `Cc1cc(S(C)(=O)=O)cc2c(Nc3cccc(C#N)c3)c(C(N)=O)cnc12` as the molecule, how does the IC50 (Blood) read?
A: Its IC50 is 25.1 nM.

Q: What about the bioavailability [1] of the same molecule?
A: Its bioavailability is 27%.

Q: What about the half-life [2] of the same molecule?
A: The half-life was 2.3 h.

Q: And the clearance [3]?
A: Its clearance is 19 mL/min/kg.

Q: What about the solubility [4] of the same molecule?
A: Its solubility is 18 µg/mL (≈ 47.3 µM).

Q: What about the fold change (FC) [7] of the same molecule?
A: Its fold change (FC) is > 100.

Q: What about the fold change (FC) [8] of the same molecule?
A: The fold change (FC) was > 100.

Q: And the fold change (FC) [9]?
A: The fold change (FC) was > 100.

Q: What about the fold change (FC) [10] of the same molecule?
A: The fold change (FC) was > 100.

Q: For `COc1cccc(Nc2c(-c3nc(C)no3)cnc3ccc(S(C)(=O)=O)cc23)c1`, which IC50 [5] is on record?
A: The IC50 was 15800 nM.

Q: What does the source list for `COc1cc(Nc2c(C(N)=O)cnc3ccc(S(C)(=O)=O)cc23)ccc1F`?
A: IC50 [5]: 31.6 nM; IC50 (Blood): 158 nM; bioavailability [1]: 65%; half-life [2]: 1.9 h; clearance [3]: 21 mL/min/kg; solubility [4]: 4 µg/mL (≈ 10.3 µM); AUC [6]: 530 ng·h/mL

Q: Which IC50 [5] does the source give for `CS(=O)(=O)c1ccc2ncc(C(N)=O)c(Nc3cccc(O)c3)c2c1` here?
A: The IC50 was 100 nM.

Q: And the solubility [4]?
A: The solubility was 30 µg/mL (≈ 83.9 µM).

Q: What about the fold change (FC) [11] of the same molecule?
A: Its fold change (FC) is > 300.

Q: What about the fold change (FC) (Homo sapiens) of the same molecule?
A: The fold change (FC) was > 300.

Q: Which results are given for `CS(=O)(=O)c1ccc2ncc(C(N)=O)c(Nc3cccc(Cl)c3F)c2c1`?
A: IC50 [5]: 6.31 nM; IC50 (Blood): 251 nM; bioavailability [1]: 47%; half-life [2]: 2 h; clearance [3]: 13 mL/min/kg; solubility [4]: 12 µg/mL (≈ 30.5 µM)

Q: For `CS(=O)(=O)c1ccc2ncc(C(N)=O)c(Nc3cccc(CN)c3)c2c1`, which IC50 [5] is on record?
A: The IC50 was 79.4 nM.

Q: And the IC50 (Blood)?
A: Its IC50 is 1260 nM.

Q: For `CS(=O)(=O)c1ccc2ncc(C(N)=O)c(Nc3cccc(C#N)c3)c2c1`, which IC50 [5] is on record?
A: The IC50 was 20 nM.

Q: And the IC50 (Blood)?
A: The IC50 was 316 nM.

Q: What about the bioavailability [1] of the same molecule?
A: The bioavailability was 23%.

Q: And the half-life [2]?
A: The half-life was 0.9 h.

Q: What about the clearance [3] of the same molecule?
A: Its clearance is 16 mL/min/kg.

Q: Which IC50 [5] does the source give for `CS(=O)(=O)c1ccc2ncc(C(N)=O)c(Nc3cccc4c3CCO4)c2c1` here?
A: Its IC50 is 2.51 nM.

Q: What about the IC50 (Blood) of the same molecule?
A: The IC50 was 25.1 nM.

Q: And the bioavailability [1]?
A: The bioavailability was 38%.

Q: And the half-life [2]?
A: The half-life was 1.7 h.

Q: What about the clearance [3] of the same molecule?
A: The clearance was 38 mL/min/kg.

Q: What about the solubility [4] of the same molecule?
A: The solubility was 43 µg/mL (≈ 112 µM).

Q: What does the source list for `COc1cc(Nc2c(C(N)=O)cnc3c(C)cc(S(C)(=O)=O)cc23)ccc1F`?
A: IC50 [5]: 0.316 nM; IC50 (Blood): 7.94 nM; bioavailability [1]: 82%; half-life [2]: 1.6 h; clearance [3]: 16 mL/min/kg; solubility [4]: 5 µg/mL (≈ 12.4 µM); AUC [6]: 770 ng·h/mL; fold change (FC) [7]: > 100; fold change (FC) [8]: > 100; fold change (FC) [9]: > 100; fold change (FC) [10]: > 100

Q: For `COc1cccc(Nc2c(C(N)=O)cnc3ccc(S(=O)(=O)c4ccccc4)cc23)c1`, which IC50 [5] is on record?
A: The IC50 was 1.58 nM.

Q: With `COc1cccc(Nc2c(CN)cnc3ccc(S(=O)(=O)c4ccccc4)cc23)c1` as the molecule, how does the IC50 [5] read?
A: Its IC50 is 251 nM.

Q: With `O=C(Nc1c(Cl)cncc1Cl)c1ccc(OC(F)F)c(OCC2CC2)c1` [ROFLUMILAST] as the molecule, how does the IC50 (Blood) read?
A: The IC50 was 20 nM.

Q: What about the fold change (FC) [11] of the same molecule?
A: The fold change (FC) was > 300.

Q: And the fold change (FC) (Homo sapiens)?
A: Its fold change (FC) is > 300.

Q: With `CCc1cc(S(C)(=O)=O)cc2c(Nc3ccc(F)c(OC)c3)c(C(N)=O)cnc12` as the molecule, how does the IC50 (Blood) read?
A: Its IC50 is 12.6 nM.
